Measurements published in PubChem BioAssay AID504533 (Broad Institute, 2011).
Several values for one entry are separate records, joined by “and”; a condition that tells them apart may be missing. Equal entries are not always repeated. Records with an inconclusive call do not appear. Activity calls are given as the source filed them.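 How the source made its calls: active means compound whose fitted half-maximal viability-loss concentration is within ten times its top tested dose in every test run; inconclusive means test runs disagree, or a weak flat or poorly fitted curve; inactive means every test run inactive.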

Tested on: not listed separately
Assay: viability loss of control HMLE line – cell-based, HMLE_sh_eGFP, luminescence, powder samples, set 5, counter-screen for breast cancer stem cell project, dose response (AID 504533)
Settings: HMLE_sh_eGFP viability, CellTiter-Glo luminescence, 72 h; at 19.5 µM (top of the series)
Method in brief: (§1)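 System – HMLE_sh_eGFP control cell line · Buffer or medium – serum-free CSC medium · Dosing – 100 nL compound per well · Schedule – about 72 h compound exposure at 37 °C · Technique – luminescent ATP assay (CellTiter-Glo) · Control set – DMSO neutral control, 160 µM puromycin positive control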

| SMILES | activity change, negative = viability loss |
| --- | --- |
| C/C(=C\C(=O)NC1=NCCS1)c1ccc(CC(C)C)cc1 | 17.8% (inactive) |
| Cc1csc(NC(=O)c2ccc(COC(C)(C)C)o2)n1 | -4.37% (inactive) |
| N#Cc1cnc(NC(=O)c2ccc(COc3ccccc3)o2)s1 | -1.72% (inactive) |
| C/C(=C\C(=O)NC1=NCCS1)c1ccc(C)cc1 | -3.46% (inactive) |
| N#Cc1ccc(/C=C/C(=O)NC2=NCCS2)cc1 | -10.2% (inactive) |
| CC(C)c1ccc(/C=C/C(=O)N(C)C2=NCCS2)cc1 | 10.1% (inactive) |
| CCN(CC)C(=O)c1ccc(COc2ccccc2)o1 | 6.38% (inactive) |
| Cc1cc(Br)ccc1OCC(=O)N/N=C/c1ccc[nH]1 | -25.7% (inactive) |
| COCc1ccc(C(=O)Nc2nc(C)cs2)o1 | 15.3% (inactive) |
| CC(C)NC(=O)c1ccc(COc2ccccc2)o1 | -2.28% (inactive) |
| Cc1csc(NC(=O)c2ccc(CS(=O)(=O)c3ccccc3)o2)n1 | -13.3% (inactive) |
| Cc1csc(NC(=O)c2ccc(COC(C)C)o2)n1 | -0.134% (inactive) |
| O=C(Nc1nncs1)c1ccc(COc2ccccc2)o1 | 3.92% (inactive) |
| Cn1c(C(=O)NC2=NCCS2)cc2ccccc21 | -5.73% (inactive) |
| Cc1coc(NC(=O)c2ccc(COc3ccccc3)o2)n1 | 3.69% (inactive) |
| CC(C)c1ccc(/C=C/C(=O)Nc2nc3ccccc3s2)cc1 | -0.373% (inactive) |
| Cc1cc(C)c(OCC(=O)N/N=C/c2ccc[nH]2)c(C)c1 | 1.17% (inactive) |
| Cc1coc(NC(=O)/C=C/c2ccc(C(C)C)cc2)n1 | -6.75% (inactive) |
| Cc1csc(NC(=O)c2ccc(COc3ccccc3S(C)(=O)=O)o2)n1 | 2.08% (inactive) |

Same assay, conditions: HMLE_sh_eGFP viability, CellTiter-Glo luminescence, 72 h; at 30 µM (top of the series)

| SMILES | activity change, negative = viability loss |
| --- | --- |
| Cc1ccc2cc(C(=O)NC3=NCCS3)n(C)c2c1 | -4.12% (inactive) |

Tested on: HMLE_sh_eGFP viability, CellTiter-Glo luminescence, 72 h
Assay: as above
Settings: not given
Method in brief: as §1

| SMILES | AC50 |
| --- | --- |
| CC(C)Cc1ccc(/C=C/C(=O)NC2=NCCS2)cc1 | 3.27 µM |
| Cc1cccc(OCc2ccc(C(=O)Nc3nc(C)cs3)o2)c1 | 0.656 µM and 4.39 µM |
| Cc1csc(NC(=O)c2ccc(COCc3ccccc3)o2)n1 | 19.6 µM |
| Cc1csc(NC(=O)c2ccc(CCc3ccccc3)o2)n1 | 9.08 µM |
| COc1cccc(OCc2ccc(C(=O)Nc3nc(C)cs3)o2)c1 | 2.64 µM |
| Cc1csc(NC(=O)c2ccc(CNc3ccccc3)o2)n1 | 5.09 µM |
